The target of assay [1] is T1, Bromodomain-containing protein 4 (Homo sapiens, UniProt O60885). The assay is described as follows: Inhibition of His-tagged BRD4 bromodomain-1 (unknown origin) expressed in Escherichia coli BL21(DE3) at 5 uM using SGRGK(Ac)-GG-K(Ac)-GLG-K(Ac)-GGA-K(Ac)-RHRKVGG-K-Biotin as substrate preincubated for 15 mins followed by substrate addition measured after 10 mins by Alphascreen assay relative to control. Summed up: (§1)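 His-tagged BRD4_BD1 purified by Ni-NTA, anion exchange and gel filtration, tag retained. Assay buffer: 20 mM HEPES pH 7.4, 0.1% BSA, 0.01% Triton X-100, 1 mM DTT. Protein preincubated with compound 15 min at room temperature, biotinylated tetra-acetyl peptide added for 10 min, then streptavidin donor and nickel chelate acceptor beads for 60 min. Compounds screened at 20 and 5 µM; IC50 from three independent experiments.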

Assay [2] has as its target T1, Bromodomain-containing protein 4. The assay is described as follows: Inhibition of His-tagged BRD4 bromodomain-1 (unknown origin) expressed in Escherichia coli BL21(DE3) at 20 uM using SGRGK(Ac)-GG-K(Ac)-GLG-K(Ac)-GGA-K(Ac)-RHRKVGG-K-Biotin as substrate preincubated for 15 mins followed by substrate addition measured after 10 mins by Alphascreen assay relative to control. Summed up:
as §1

For assay [3] the target is unchanged. Kind of assay: Inhibition of His-tagged BRD4 bromodomain-1 (unknown origin) expressed in Escherichia coli BL21(DE3) at 100 uM using SGRGK(Ac)-GG-K(Ac)-GLG-K(Ac)-GGA-K(Ac)-RHRKVGG-K-Biotin as substrate preincubated for 15 mins followed by substrate addition measured after 10 mins by Alphascreen assay relative to control. (Bead proximity is the source of the signal in Alpha formats.)

For assay [4] the target is unchanged. The assay is described as follows: Inhibition of His-tagged BRD4 bromodomain-1 (unknown origin) expressed in Escherichia coli BL21(DE3) using SGRGK(Ac)-GG-K(Ac)-GLG-K(Ac)-GGA-K(Ac)-RHRKVGG-K-Biotin as substrate preincubated for 15 mins followed by substrate addition measured after 10 mins by Alphascreen assay. Summed up:
as §1

Assay [5] has the same target. The assay is described as follows: Binding affinity to His-tagged BRD4 bromodomain-1 (unknown origin) expressed in Escherichia coli BL21(DE3) assessed as change in melting temperature at 100 uM by SYPRO orange dye based thermal shift assay. Summed up:
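Buffer of 20 mM HEPES pH 7.4, 100 mM NaCl and 1 mM DTT, with 5× SYPRO Orange and 5 µM BRD4_BD1. Compound at 100 µM or 0.5% DMSO, DMSO matched across wells. Heated at 2.5 °C/min from 25 to 95 °C. Tm compared with the DMSO control.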

Each structure is given as a SMILES string. Calls of active or inactive are those of the source. No cut-off for these calls is given here. Bounds are passed on as bounds.

What is called inhibition is how much of the control response was suppressed. As a reminder, the IC50 is the concentration at which inhibition is half-maximal. Lower therefore signals inhibition by little substance. A word on the ΔTm: it is the shift of the melting midpoint relative to a reference.

Turning to `CCN1C(=O)c2cccc3c(S(=O)(=O)NCC(=O)O)ccc1c23`, the inhibition result in assay [1] is “inactive”. The inhibition in assay [2] was 53%.
Regarding `CCN1C(=O)c2cccc3c(S(=O)(=O)N4CCOCC4)ccc1c23`, the inhibition was 55% in assay [1] and 97% in assay [2].
The corresponding values for `CCN1C(=O)c2cccc3c(S(=O)(=O)NCCC(=O)O)ccc1c23` are 41% and 60%.
With `CCN1C(=O)c2cccc3c(S(=O)(=O)N4CCC[C@@H]4CO)ccc1c23`, the inhibition in assay [1] worked out at 9%; in assay [2], 4%.
`CCN1C(=O)c2cccc3c(S(=O)(=O)N4CCC[C@@H](N)C4)ccc1c23`: the inhibition result in assay [1] and in assay [2] was “inactive” each time.
For `CCN1C(=O)c2cccc3c(S(=O)(=O)N[C@@H](Cc4ccccc4)C(=O)OC)ccc1c23`, the values for the inhibition in assay [1] and in assay [2] were 37% and 71%, respectively.
As to `CCN1C(=O)c2cccc3c(S(=O)(=O)N4CCC[C@@H](NC(=O)OC(C)(C)C)C4)ccc1c23`, the inhibition is 9% in assay [1] and 20% in assay [2].
Take `CCN1C(=O)c2cccc3c(S(=O)(=O)N4CCC[C@@H](O)C4)ccc1c23`: the inhibition in assay [3] was greater than 90%; in assay [1], 9%; in assay [2], 27%. Moreover, in assay [4], 32.2 µM corresponded to half-maximal inhibition (IC50).
Consider `CCN1C(=O)c2cccc3c(S(=O)(=O)NCCCO)ccc1c23`, for which the inhibition result in assay [1] and in assay [2] was “inactive” each time.
As for `CCN1C(=O)c2cccc3c(S(=O)(=O)N4CC[C@@H](NC(=O)OC(C)(C)C)C4)ccc1c23`, the inhibition in assay [3] is greater than 90%; in assay [1] it was 57%; in assay [2], 95%. For the same compound, inhibition in assay [4] was half-maximal at 13.3 µM (IC50).
In the case of `CCN1C(=O)c2cccc3c(S(=O)(=O)N4CCC[C@@H]4C(=O)Nc4ccc(C)cc4)ccc1c23`, the figures for the inhibition in assay [1] and in assay [2] were 8% and 51%, respectively.
Take `CCN1C(=O)c2cccc3c(S(=O)(=O)N4CC[C@H](OC)C4)ccc1c23`: the results for the inhibition in assay [1] and in assay [2] were 28% and 80%, respectively.
Turning to `CCN1C(=O)c2cccc3c(S(=O)(=O)NCCC(=O)OC)ccc1c23`, the results for the inhibition in assay [1] and in assay [2] were 29% and 66%, respectively.
The corresponding values for `CCN1C(=O)c2cccc3c(S(=O)(=O)Nc4ccccc4OC)ccc1c23` are 33% and 82%.
Turning to `CCN1C(=O)c2cccc3c(S(=O)(=O)N4CCC[C@@H]4C(=O)Nc4ccccc4)ccc1c23`, the thermal shift (ΔTm) in assay [5] is 13.9 °C. Besides, the results for the inhibition in assay [1] and in assay [2] were 87% and 100%, respectively. The IC50 in assay [4] stood at 1.43 µM.
In the case of `CCN1C(=O)c2cccc3c(S(=O)(=O)N4CCCCC4)ccc1c23`, the inhibition is greater than 90% in assay [3], 58% in assay [1] and 99% in assay [2]. The same compound showed an IC50 in assay [4] of 47.3 µM.
As for `CCN1C(=O)c2cccc3c(S(=O)(=O)N4CC[C@H](N)C4)ccc1c23`, the inhibition entry in assay [1] and in assay [2] was “inactive” in each case.
`CCN1C(=O)c2cccc3c(S(=O)(=O)N4CCC[C@H](N)C4)ccc1c23`: the inhibition entry in assay [1] and in assay [2] was “inactive” each time.
For `CC(=O)N1C(=O)c2cccc3c(S(=O)(=O)N4CCCC4)ccc1c23`, the inhibition was greater than 90% in assay [3], 7% in assay [1] and 9% in assay [2]. The same compound displayed a 50% inhibitory concentration (IC50) in assay [4] of 12.7 µM.
`CCN1C(=O)c2cccc3c(S(=O)(=O)N4CCC[C@@H]4C(=O)Nc4ccc(O)cc4)ccc1c23`: the inhibition worked out at 18% in assay [1] and 63% in assay [2].
For `CCN1C(=O)c2cccc3c(S(=O)(=O)N4CCC[C@H]4CO)ccc1c23`, the inhibition in assay [1] is 11%; in assay [2], 22.4%.
The like results for `CCN1C(=O)c2cccc3c(S(=O)(=O)N4CCC[C@@H]4C(=O)Nc4ccccc4O)ccc1c23` were, in that order, “inactive” and “inactive”.
For the compound `CCCN1C(=O)c2cccc3c(S(=O)(=O)N4CCCC4)ccc1c23`, the inhibition was greater than 90% in assay [3] and 15% in assay [2]. Moreover, the inhibition entry in assay [1] is “inactive”. In addition, in assay [4], half-maximal inhibition (IC50) was put at 11 µM.
Turning to `CCN1C(=O)c2cccc3c(S(=O)(=O)N4CCC(CN)CC4)ccc1c23`, the inhibition in assay [1] was determined as 23%; in assay [2] it was 74%.
On to `CCN1C(=O)c2cccc3c(S(=O)(=O)N4CC[C@@H](OC)C4)ccc1c23`, for which the values for the inhibition in assay [3], in assay [1] and in assay [2] were greater than 90%, 17% and 8%, respectively. For the same compound, half-maximal inhibition in assay [4] (IC50) required 13.3 µM.
The like results for `O=C(O)CN1C(=O)c2cccc3c(S(=O)(=O)N4CCCC4)ccc1c23` were, in that order, greater than 90%, “inactive”, 4% and 23.1 µM.
Take `CCN1C(=O)c2cccc3c(S(=O)(=O)N4CCC[C@@H]4C(=O)Nc4ccccc4C)ccc1c23`: in assay [1], the inhibition entry was “inactive”. The inhibition in assay [2] worked out at 39%.
Take `O=C1c2cccc3c(S(=O)(=O)N4CCCC4)ccc(c23)N1CCO`: the inhibition is greater than 90% in assay [3] and 8% in assay [2]. The inhibition entry in assay [1] was “inactive”. Moreover, 69.2 µM corresponded to half-maximal inhibition in assay [4] (IC50).
`CCN1C(=O)c2cccc3c(S(=O)(=O)N4CC[C@@H](O)C4)ccc1c23`: the inhibition was greater than 90% in assay [3], 21% in assay [1] and 67% in assay [2]. This compound also yielded a half-maximal inhibitory concentration (IC50) in assay [4] of 27.5 µM.
In turn, `O=C(c1ccccc1)c1ccc(NS(=O)(=O)c2cccc(Br)c2)cc1` displayed an inhibition in assay [3] greater than 90%.
Turning to `CCN1C(=O)c2cccc3c(S(=O)(=O)N4CCC[C@H](NC(=O)OC(C)(C)C)C4)ccc1c23`, the inhibition was 7% in assay [1] and 20% in assay [2].
Turning to `CCN1C(=O)c2cccc3c(S(=O)(=O)N4CCC(NC(=O)OC(C)(C)C)CC4)ccc1c23`, the inhibition in assay [1] is 18%; in assay [2] it was 45%.
The like results for `CCN1C(=O)c2cccc3c(S(=O)(=O)N4CCC[C@@H]4C(=O)NO)ccc1c23` were, in that order, 7% and 50%.
Turning to `CN1C(=O)c2cccc3c(S(=O)(=O)N4CCCC4)ccc1c23`, the results for the inhibition in assay [1] and in assay [2] were 5% and 25%, respectively.
`CCN1C(=O)c2cccc3c(S(=O)(=O)N4CCC[C@H](O)C4)ccc1c23`: in assay [1], the inhibition entry is “inactive”. For the same compound, the inhibition in assay [2] worked out at 14%.
On to `CCN1C(=O)c2cccc3c(S(=O)(=O)N4CCC(N)CC4)ccc1c23`, for which the inhibition result in assay [1] was “inactive”. In assay [2], this compound had an inhibition of 16%.
On to `CCN1C(=O)c2cccc3c(S(=O)(=O)N4CCC[C@@H]4C(=O)OC)ccc1c23`, for which the inhibition in assay [1] is 27%; in assay [2] it was 61%.
In assay [3], `CN(C)C(=O)CN1C(=O)c2cccc3c(S(=O)(=O)N4CCCC4)ccc1c23` came in with an inhibition greater than 90%. For the same compound, the inhibition entry in assay [1] and in assay [2] was “inactive” throughout. The compound further gave a concentration for half-maximal inhibition (IC50) in assay [4] of 18.7 µM.
As to `CCN1C(=O)c2cccc3c(S(=O)(=O)N4CC[C@H](O)C4)ccc1c23`, the figures for the inhibition in assay [1] and in assay [2] were 35% and 88%, respectively.
In turn, `CCN1C(=O)c2cccc3c(S(=O)(=O)N[C@@H](Cc4ccccc4)C(=O)O)ccc1c23` had an inhibition in assay [1] of 4%. The inhibition entry in assay [2] was “inactive”.
Consider `CCN1C(=O)c2cccc3c(S(=O)(=O)N[C@H](C(=O)O)C(C)C)ccc1c23`, for which the inhibition result in assay [1] and in assay [2] was “inactive” in each case.
For `CCN1C(=O)c2cccc3c(S(=O)(=O)N(CC)CC)ccc1c23`, the inhibition is greater than 90% in assay [3], 29% in assay [1] and 82% in assay [2]. Besides, in assay [4], the IC50 was found to be 42.2 µM.
On to `CCN1C(=O)c2cccc3c(S(=O)(=O)N4CCC(CNC(=O)OC(C)(C)C)CC4)ccc1c23`, for which the inhibition entry in assay [1] was “inactive”. Besides, the inhibition in assay [2] worked out at 18%.
Regarding `CCN1C(=O)c2cccc3c(S(=O)(=O)N4CC[C@H](NC(=O)OC(C)(C)C)C4)ccc1c23`, the inhibition was greater than 90% in assay [3], 37% in assay [1] and 88% in assay [2]. For the same compound, in assay [4], the half-maximal inhibitory concentration (IC50) came to 50.7 µM.
For `CCN1C(=O)c2cccc3c(S(=O)(=O)N4CCC[C@@H]4C(=O)Nc4ccc(Cl)cc4)ccc1c23`, the inhibition is 42% in assay [1] and 89% in assay [2].
As to `CCOC(=O)CNS(=O)(=O)c1ccc2c3c(cccc13)C(=O)N2CC`, in assay [1], the inhibition result is “inactive”. In assay [2], this compound had an inhibition of 12%.
The like results for `CCN1C(=O)c2cccc3c(S(=O)(=O)N4CC[C@@H](N)C4)ccc1c23` were, in that order, 3% and “inactive”.
The like results for `CCN1C(=O)c2cccc3c(S(=O)(=O)N[C@H](C(=O)OC)C(C)C)ccc1c23` were, in that order, 21% and 89%.

These data come from ChEMBL document CHEMBL4152245, “Design, synthesis and biological evaluation of benzo[cd]indol-2(1H)-ones derivatives as BRD4 inhibitors” (Eur J Med Chem, 2018).
